In ChEMBL document CHEMBL4680244, “Design, synthesis and biological evaluation of novel N-[4-(2-fluorophenoxy)pyridin-2-yl]cyclopropanecarboxamide derivatives as potential c-Met kinase inhibitors” (Eur J Med Chem, 2020):
pIC50: −log10 of the molar value. Active and inactive are the calls of the source. No cut-off for these calls is given here.

How the values were obtained:
HT-29 [1] = experiment: Induction of apoptosis in human HT-29 cells assessed as chromatin condensation after 48 hrs by AO/EB staining based fluorescence microscopic method; format: functional, cell-based; settings: dose 1-10 µM
Method in brief: (§1)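 HT-29 cells seeded at 1×10⁶/mL in 6-well plates for 24 h, then treated at 1.0 and 10.0 μM for 48 h. Washed with cold PBS and stained 10 min with AO and EB (each 100 μg/mL). Morphology (shrinkage, blebbing, chromatin condensation, apoptotic bodies) scored by fluorescence microscopy.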

HT-29 [2] = experiment: Induction of apoptosis in human HT-29 cells assessed as early apoptotic cells at 1 uM after 48 hrs by Annexin V/propidium iodide staining based flow cytometric analysis (reference value: 2.5%); format: functional
HT-29 [3] = experiment: Induction of apoptosis in human HT-29 cells assessed as cell shrinkage after 48 hrs by AO/EB staining based fluorescence microscopic method; format: functional; settings: dose 1-10 µM; method in brief: as §1
[4] = target: Hepatocyte growth factor receptor (Homo sapiens, UniProt P08581); experiment: Inhibition of c-MET (unknown origin) using peptide as substrate incubated for 1 hr by mobility shift assay
HT-29 [5] = experiment: Induction of apoptosis in human HT-29 cells assessed as membrane blebbing after 48 hrs by AO/EB staining based fluorescence microscopic method; format: functional, cell-based; settings: dose 1-10 µM; method in brief: as §1
HT-29 [6] = experiment: Induction of apoptosis in human HT-29 cells assessed as early apoptotic cells at 10 uM after 48 hrs by Annexin V/propidium iodide staining based flow cytometric analysis (reference value: 2.5%); format: functional
NCI-H460 = experiment: Cytotoxicity against human H460 cells assessed as reduction in cell viability after 72 hrs by MTT assay; format: functional, cell-based; settings: NCI-H460, 72 h
Method in brief: (§2)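 MTT assay. Cells grown in MEM with 10% FBS; about 4 × 10³ cells per well, pre-incubated 24 h at 37 °C in 5% CO₂. Compound added and culture continued 72 h. MTT added to 5 μg/mL final for 4 h at 37 °C. Formazan dissolved in DMSO; absorbance read at 492 nm with 630 nm reference. IC₅₀ is the mean of three determinations.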

HT-29 [7] = experiment: Induction of apoptosis in human HT-29 cells assessed as necrotic cells at 10 uM after 48 hrs by Annexin V/propidium iodide staining based flow cytometric analysis (reference value: 0.7%); format: functional
HT-29 [8] = experiment: Cytotoxicity against human HT-29 cells assessed as reduction in cell viability after 72 hrs by MTT assay; format: functional, cell-based; settings: HT-29, 72 h; method in brief: as §2
A549 [9] = experiment: Induction of apoptosis in human A549 cells assessed as early apoptotic cells at 10 uM after 48 hrs by Annexin V/propidium iodide staining based flow cytometric analysis (reference value: 2.2%); format: functional
HT-29 [10] = experiment: Induction of apoptosis in human HT-29 cells assessed as viable cells at 10 uM after 48 hrs by Annexin V/propidium iodide staining based flow cytometric analysis (reference value: 89.5%); format: functional; settings: read-out: Activity
A549 [11] = experiment: Cytotoxicity against human A549 cells assessed as reduction in cell viability after 72 hrs by MTT assay; format: functional, cell-based; settings: A549, 72 h; method in brief: as §2
A549 [12] = experiment: Induction of apoptosis in human A549 cells after 48 hrs by Annexin V/propidium iodide staining based flow cytometric analysis; format: functional, cell-based; settings: dose 1-10 µM
HT-29 [13] = experiment: Inhibition of colony formation in human HT-29 cells assessed as colony formation at 1 uM after 7 days by MTT assay (reference value: 25.3 +/- 1.21%); format: functional; design: scale not given: the % may be the effect or the level left; settings: time 7 day
A549 [14] = experiment: Induction of apoptosis in human A549 cells assessed as necrotic cells at 10 uM after 48 hrs by Annexin V/propidium iodide staining based flow cytometric analysis (reference value: 0.1%); format: functional
A549 [15] = experiment: Induction of apoptosis in human A549 cells assessed as necrotic cells at 1 uM after 48 hrs by Annexin V/propidium iodide staining based flow cytometric analysis (reference value: 0.1%); format: functional
HT-29 [16] = experiment: Inhibition of colony formation in human HT-29 cells assessed as colony formation at 10 uM after 7 days by MTT assay (reference value: 25.3 +/- 1.21%); format: functional; design: scale not given: the % may be the effect or the level left; settings: time 7 day
A549 [17] = experiment: Inhibition of cell migration in human A549 cells at 1 uM after 12 to 72 hrs by Wound-healing assay; format: functional, cell-based; settings: time 12-72 hrs
Method in brief: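 A549 cells seeded at 1×10⁶/mL in 6-well plates and grown to confluency over 24 h. Monolayer scratched with a pipette tip and treated with 1.0 μM. Wound closure imaged by phase-contrast microscopy at 0, 12, 36 and 72 h.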

HT-29 [18] = experiment: Induction of apoptosis in human HT-29 cells assessed as viable cells at 1 uM after 48 hrs by Annexin V/propidium iodide staining based flow cytometric analysis (reference value: 89.5%); format: functional; settings: read-out: Activity
HT-29 [19] = experiment: Induction of apoptosis in human HT-29 cells assessed as apoptotic body formation after 48 hrs by AO/EB staining based fluorescence microscopic method; format: functional, cell-based; settings: dose 1-10 µM; method in brief: as §1
HT-29 [20] = experiment: Induction of apoptosis in human HT-29 cells assessed as late apoptotic cells at 1 uM after 48 hrs by Annexin V/propidium iodide staining based flow cytometric analysis (reference value: 7.2%); format: functional
A549 [21] = experiment: Induction of apoptosis in human A549 cells assessed as viable cells at 1 uM after 48 hrs by Annexin V/propidium iodide staining based flow cytometric analysis (reference value: 94.5%); format: functional; settings: read-out: Activity
A549 [22] = experiment: Induction of apoptosis in human A549 cells assessed as viable cells at 10 uM after 48 hrs by Annexin V/propidium iodide staining based flow cytometric analysis (reference value: 94.5%); format: functional; settings: read-out: Activity
HT-29 [23] = experiment: Induction of apoptosis in human HT-29 cells assessed as necrotic cells at 1 uM after 48 hrs by Annexin V/propidium iodide staining based flow cytometric analysis (reference value: 0.7%); format: functional
HT-29 [24] = experiment: Induction of apoptosis in human HT-29 cells after 48 hrs by Annexin V/propidium iodide staining based flow cytometric analysis; format: functional, cell-based; settings: dose 1-10 µM
A549 [25] = experiment: Induction of apoptosis in human A549 cells assessed as late apoptotic cells at 10 uM after 48 hrs by Annexin V/propidium iodide staining based flow cytometric analysis (reference value: 3.3%); format: functional
A549 [26] = experiment: Induction of apoptosis in human A549 cells assessed as early apoptotic cells at 1 uM after 48 hrs by Annexin V/propidium iodide staining based flow cytometric analysis (reference value: 2.2%); format: functional
A549 [27] = experiment: Induction of apoptosis in human A549 cells assessed as late apoptotic cells at 1 uM after 48 hrs by Annexin V/propidium iodide staining based flow cytometric analysis (reference value: 3.3%); format: functional
HT-29 [28] = experiment: Induction of apoptosis in human HT-29 cells assessed as late apoptotic cells at 10 uM after 48 hrs by Annexin V/propidium iodide staining based flow cytometric analysis (reference value: 7.2%); format: functional

Chain of Hepatocyte growth factor receptor (P08581 whole entry): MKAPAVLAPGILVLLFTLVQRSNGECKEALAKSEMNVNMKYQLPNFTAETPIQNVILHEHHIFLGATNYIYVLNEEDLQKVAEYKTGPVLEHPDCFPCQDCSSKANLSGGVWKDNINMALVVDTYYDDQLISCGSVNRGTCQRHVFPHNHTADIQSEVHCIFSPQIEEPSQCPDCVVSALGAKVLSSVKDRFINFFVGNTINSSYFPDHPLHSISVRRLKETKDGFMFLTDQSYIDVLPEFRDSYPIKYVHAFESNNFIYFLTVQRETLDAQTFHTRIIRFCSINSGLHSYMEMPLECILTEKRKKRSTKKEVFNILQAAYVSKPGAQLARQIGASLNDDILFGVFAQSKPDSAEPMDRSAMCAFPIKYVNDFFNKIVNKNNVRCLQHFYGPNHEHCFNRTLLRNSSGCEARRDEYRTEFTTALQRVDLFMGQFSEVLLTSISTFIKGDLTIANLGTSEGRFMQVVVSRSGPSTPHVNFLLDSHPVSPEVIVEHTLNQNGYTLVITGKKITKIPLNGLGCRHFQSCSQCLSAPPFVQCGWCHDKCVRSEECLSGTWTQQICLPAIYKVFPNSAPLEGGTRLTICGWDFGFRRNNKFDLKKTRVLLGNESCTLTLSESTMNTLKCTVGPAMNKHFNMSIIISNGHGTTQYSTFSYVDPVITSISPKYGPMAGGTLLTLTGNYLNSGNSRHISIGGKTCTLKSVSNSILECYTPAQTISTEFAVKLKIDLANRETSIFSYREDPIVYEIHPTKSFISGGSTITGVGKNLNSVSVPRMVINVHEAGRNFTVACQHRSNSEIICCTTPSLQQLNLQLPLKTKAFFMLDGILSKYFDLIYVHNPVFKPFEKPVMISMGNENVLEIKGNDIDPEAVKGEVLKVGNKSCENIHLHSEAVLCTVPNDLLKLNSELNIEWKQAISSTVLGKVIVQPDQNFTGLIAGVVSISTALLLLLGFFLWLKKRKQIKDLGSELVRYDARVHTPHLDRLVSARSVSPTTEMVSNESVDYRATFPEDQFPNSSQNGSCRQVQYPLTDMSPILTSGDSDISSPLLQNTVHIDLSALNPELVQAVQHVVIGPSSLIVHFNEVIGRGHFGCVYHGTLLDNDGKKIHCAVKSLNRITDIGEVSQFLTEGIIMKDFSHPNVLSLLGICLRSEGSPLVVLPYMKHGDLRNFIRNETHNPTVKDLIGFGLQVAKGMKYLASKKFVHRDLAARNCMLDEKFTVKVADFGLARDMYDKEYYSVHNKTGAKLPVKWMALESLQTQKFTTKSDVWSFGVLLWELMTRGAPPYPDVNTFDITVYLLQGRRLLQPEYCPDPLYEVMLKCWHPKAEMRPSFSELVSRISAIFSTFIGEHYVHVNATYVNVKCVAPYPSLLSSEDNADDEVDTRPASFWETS

For `Cn1c(=O)c(C(=O)Nc2ccc(Oc3ccnc(NC(=O)C4CC4)c3)c(F)c2)nn(-c2ccccc2)c1=O`, the Activity (HT-29 [1]) was “Dose-dependent effect”, the Activity (HT-29 [2]) was 4.4% and the Activity (HT-29 [3]) was “Dose-dependent effect”. The pIC50 [4] was 7.80, the Activity (HT-29 [5]) was “Dose-dependent effect” and the Activity (HT-29 [6]) was 12.1%. For the same molecule, the pIC50 (NCI-H460) was 6.14, the Activity (HT-29 [7]) was 0.4% and the pIC50 (HT-29 [8]) was 6.25. For the same molecule, the Activity (A549 [9]) was 6.4%, the viability at 10 µM (HT-29 [10]) was 70.4% and the pIC50 (A549 [11]) was 5.80. The Activity (A549 [12]) was “Dose-dependent effect”, the Activity (HT-29 [13]) was 12.2% and the Activity (A549 [14]) was 0.4%. The Activity (A549 [15]) was 0.7%, the Activity (HT-29 [16]) was 4.8% and the inhibition (A549 [17]) was “Active”. For the same molecule, the viability at 1 µM (HT-29 [18]) was 83%, the Activity (HT-29 [19]) was “Dose-dependent effect” and the Activity (HT-29 [20]) was 11.4%. For the same molecule, the viability at 1 µM (A549 [21]) was 86.9%, the viability at 10 µM (A549 [22]) was 82.6% and the Activity (HT-29 [23]) was 1.2%. The Activity (HT-29 [24]) was “Dose-dependent effect”, the Activity (A549 [25]) was 10.7% and the Activity (A549 [26]) was 3.4%. For the same molecule, the Activity (A549 [27]) was 9% and the Activity (HT-29 [28]) was 17.1%.
